This note sets out measurements from ChEMBL document CHEMBL1125582, “4-hydroxythiazole inhibitors of 5-lipoxygenase” (J Med Chem, 1991).

Experiment [1] relates to cyclooxygenase (Ovis aries). Put plainly: The compound was tested for the in vitro inhibition of Prostaglandin G/H synthase of sheep seminal vesicle at a concentration of 30 uM.
For experiment [2], the target named is T1, Arachidonate 12-lipoxygenase (Rattus norvegicus) (UniProt Q02759).
T1 sequence (whole entry): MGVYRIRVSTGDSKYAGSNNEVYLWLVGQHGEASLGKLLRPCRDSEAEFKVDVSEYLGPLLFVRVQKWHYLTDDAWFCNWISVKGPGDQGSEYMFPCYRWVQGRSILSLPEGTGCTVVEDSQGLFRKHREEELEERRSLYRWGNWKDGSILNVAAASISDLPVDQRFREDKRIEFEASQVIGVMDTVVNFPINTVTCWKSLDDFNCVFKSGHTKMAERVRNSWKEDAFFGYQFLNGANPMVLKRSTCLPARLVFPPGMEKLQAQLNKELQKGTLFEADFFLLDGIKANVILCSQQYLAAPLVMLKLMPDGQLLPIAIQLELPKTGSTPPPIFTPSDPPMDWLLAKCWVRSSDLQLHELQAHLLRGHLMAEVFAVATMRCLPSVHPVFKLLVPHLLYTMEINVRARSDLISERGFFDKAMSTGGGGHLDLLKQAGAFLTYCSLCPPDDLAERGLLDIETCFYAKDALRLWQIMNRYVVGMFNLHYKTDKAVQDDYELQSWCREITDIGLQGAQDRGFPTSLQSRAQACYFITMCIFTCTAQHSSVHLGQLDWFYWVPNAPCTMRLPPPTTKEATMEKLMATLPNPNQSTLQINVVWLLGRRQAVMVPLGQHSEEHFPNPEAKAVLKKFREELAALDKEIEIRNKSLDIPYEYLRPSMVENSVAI
Put plainly: The compound was tested for the in vitro inhibition of platelet 12-lipoxygenase at a concentration of 100 uM.

In experiment [3] the test system is 15-lipoxygenase (Glycine max). Put plainly: The compound was tested for the in vitro inhibition of 15-lipoxygenase of soybean at a concentration of 10 uM. To be noted: at 10 µM.
The test system of experiment [4] is 15-lipoxygenase (Glycine max). In words: The compound was tested for the in vitro inhibition of 15-lipoxygenase of soybean at a concentration of 100 uM. To be noted: at 100 µM.
The target in experiment [5] is T1, Arachidonate 12-lipoxygenase (Rattus norvegicus). Put plainly: The compound was tested for the in vitro inhibition of platelet 12-lipoxygenase at a concentration of 30 uM.
Experiment [6] addresses T2, Polyunsaturated fatty acid 5-lipoxygenase (Rattus norvegicus) (UniProt P12527).
T2 sequence (whole entry): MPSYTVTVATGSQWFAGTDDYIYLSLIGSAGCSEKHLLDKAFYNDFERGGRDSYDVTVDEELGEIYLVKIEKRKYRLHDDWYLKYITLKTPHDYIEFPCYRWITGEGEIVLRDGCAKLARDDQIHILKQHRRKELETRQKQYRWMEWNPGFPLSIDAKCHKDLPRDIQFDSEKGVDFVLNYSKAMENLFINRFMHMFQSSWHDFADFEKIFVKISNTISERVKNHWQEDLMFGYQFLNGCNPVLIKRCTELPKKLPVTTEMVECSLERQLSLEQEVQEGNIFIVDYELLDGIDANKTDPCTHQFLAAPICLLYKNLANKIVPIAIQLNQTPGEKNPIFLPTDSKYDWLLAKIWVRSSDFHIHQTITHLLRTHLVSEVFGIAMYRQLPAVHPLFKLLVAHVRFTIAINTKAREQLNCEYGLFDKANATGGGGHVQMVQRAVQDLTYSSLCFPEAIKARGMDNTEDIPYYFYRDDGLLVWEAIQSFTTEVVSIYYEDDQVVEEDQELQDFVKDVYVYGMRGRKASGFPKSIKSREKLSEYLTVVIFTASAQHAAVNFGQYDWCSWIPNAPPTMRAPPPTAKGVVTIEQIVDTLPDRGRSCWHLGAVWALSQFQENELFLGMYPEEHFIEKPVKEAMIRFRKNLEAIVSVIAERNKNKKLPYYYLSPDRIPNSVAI
Put plainly: The compound was tested for the in vitro inhibition of 5-lipoxygenase (5-lo) from the 20000 g supernatant of RBI-1 cells measured at a concentration of 30 uM. Format: cell-based. The essentials:
(§1)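 20000g supernatant of homogenized RBL-1 cells (7.5 × 10⁶ cell equiv/mL) preincubated 20 min at 37 °C with inhibitor or 2% Me₂SO vehicle in pH 6.8 BES/PIPES buffer with EDTA, NaCl, 0.7 mM CaCl₂. Reaction started with 66 μM [¹⁴C]arachidonic acid. [¹⁴C]-5-HETE counted by scintillation, corrected for [³H]-5-HETE recovery.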

Experiment [7] concerns the target T3, Polyunsaturated fatty acid 5-lipoxygenase (Rattus norvegicus, UniProt P12527).
T3 sequence (P12527 whole entry): T2 sequence (whole entry)
In words: The compound was tested for the inhibition of 5-lipoxygenase (5-lo) in homogenized rat basophilic leukemia (RBL-1) cells. Type of experiment: cell-based. The essentials:
as §1

Experiment [8] has as its target T3, Polyunsaturated fatty acid 5-lipoxygenase. In words: In vitro inhibition of 5-lipoxygenase (5-lo) from the 20000 g supernatant of RBI-1 cells. Format: cell-based.
In experiment [9] the target is T4, Polyunsaturated fatty acid 5-lipoxygenase (Homo sapiens, UniProt P09917).
T4 sequence (P09917 whole entry): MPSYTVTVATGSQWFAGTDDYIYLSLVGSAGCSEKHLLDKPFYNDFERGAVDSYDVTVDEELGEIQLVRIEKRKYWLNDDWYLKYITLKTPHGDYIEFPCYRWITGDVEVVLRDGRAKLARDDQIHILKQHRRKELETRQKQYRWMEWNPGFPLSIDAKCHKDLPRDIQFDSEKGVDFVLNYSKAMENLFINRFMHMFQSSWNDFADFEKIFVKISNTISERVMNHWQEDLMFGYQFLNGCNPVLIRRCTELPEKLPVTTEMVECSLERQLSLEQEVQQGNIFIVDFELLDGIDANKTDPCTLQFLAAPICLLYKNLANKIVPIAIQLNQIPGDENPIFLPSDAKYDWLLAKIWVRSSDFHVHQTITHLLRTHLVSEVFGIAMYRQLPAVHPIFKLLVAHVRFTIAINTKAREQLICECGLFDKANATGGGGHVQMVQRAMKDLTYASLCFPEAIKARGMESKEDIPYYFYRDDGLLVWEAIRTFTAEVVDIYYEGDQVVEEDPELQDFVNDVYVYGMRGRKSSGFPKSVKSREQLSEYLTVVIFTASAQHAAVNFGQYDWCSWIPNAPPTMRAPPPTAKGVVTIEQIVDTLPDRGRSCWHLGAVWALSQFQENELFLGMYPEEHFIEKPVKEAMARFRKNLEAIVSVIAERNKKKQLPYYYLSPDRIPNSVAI
Put plainly: The compound was tested for the inhibition of 5-lipoxygenase (5-lo) in human whole blood (HWBL). Type of experiment: tissue-based. In a few lines: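 Heparinized (20 units/mL) human blood preincubated 15 min at 37 °C with compound or vehicle. Challenged with A23187 in DMSO (final 50 μM) for 30 min, then chilled and centrifuged. Plasma extracted with 4 volumes methanol for at least 2 h at 3 °C. LTB₄ measured by RIA or EIA.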

For experiment [10], the target named is T3, Polyunsaturated fatty acid 5-lipoxygenase. Put plainly: The compound was tested for the in vitro inhibition of 5-lipoxygenase from the 20000 g supernatant of RBI-1 cells. Type of experiment: cell-based. In a few lines: as §1
In experiment [11] the target is T2, Polyunsaturated fatty acid 5-lipoxygenase (Rattus norvegicus). In words: The compound was tested for the in vitro inhibition of 5-lipoxygenase (5-lo) from the 20000 g supernatant of RBI-1 cells at a concentration of 32 uM. Type of experiment: cell-based. The essentials: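 RBL-1 cell homogenate, 20000g supernatant (7.5 × 10⁶ cell equiv/mL), preincubated 20 min at 37 °C with inhibitor or 2% Me₂SO vehicle in pH 6.8 BES/PIPES/EDTA/NaCl/CaCl₂ buffer; reaction started with 66 μM [¹⁴C]arachidonic acid. [¹⁴C]-5-HETE counted by scintillation, corrected by [³H]-5-HETE recovery; percent reduction vs control, single 32 μM concentration.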

SMILES strings stand for the structures.

By inhibition is commonly meant how much of the control response was suppressed. Low values mean little suppression, high ones strong suppression. In the case of `COC(=O)c1ccc(-c2nc(O)c(C)s2)cc1`, the inhibition in experiment [1] came to 6%; in experiment [2], 0%; in experiment [3], 52%.

With `Oc1nc(-c2ccccc2)sc1-c1ccccc1`, the inhibition stood at 47% in experiment [1], 50% in experiment [4] and 12% in experiment [5].

`O=C1CSC(c2ccccc2)=N1`: the inhibition in experiment [6] came out at 26%.

`O=C1CSC(c2cccnc2)=N1`: the inhibition in experiment [6] was 8%.

Usually IC50 stands for the concentration that gives 50% inhibition. Read a high IC50 as a need for much substance. On to `CCCOC(=O)Oc1nc(-c2ccccc2)sc1CCC`, for which the IC50 in [7] turned out to be 1400 nM; in experiment [8] it was 3300 nM; in experiment [9], 2200 nM.

As for `CN(O)C(=O)Cc1sc(-c2ccccc2)nc1O`, the IC50 in experiment [10] came out at 4400 nM.

Consider `Cc1sc(-c2ccccc2)nc1O`, for which the inhibition in [1] came out at 32%; in [2], 51%; in experiment [3] it was 44%.

For the compound `COP(=O)(OC)Oc1nc(-c2ccccc2)sc1-c1ccccc1`, the inhibition in [11] is 14%.
